# From ChEMBL document CHEMBL1124534, “Synthesis, mechanism of action, and biological evaluation of mitosenes” (1989)
# How the values were obtained:
# Mus musculus [1] = assay: Mean relative body weight change of treated / mean relative body weight change of control when compound (3 mg/kg/day) administered to inhibit growth of human tumor xenograft GXF 97 was reported at day 28 in nude mice; assay type: functional
# Procedure, shortened: (§1)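 GXF 97 xenograft grown subcutaneously in nude mice for 24 days, then randomized; ip dosing began 1 day later, given on days 1-4, with 4-5 mice per group. Read-out is mean relative body weight change of treated divided by mean relative body weight change of controls, in %.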
# Mus musculus [2] = assay: Percentage change in body weight [(day 6 - day 1)/ day 1] for antitumor activity against P388 Leukemia in CD2 mice at fractioned dose treatment of 12 mg/kg; assay type: functional; conditions: in the assay text read “single dose treatment” for “fractioned dose treatment”
# Procedure, shortened: (§2)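 Mouse P388 leukemia model. Drugs were given intraperitoneally, either as a single injection or once daily for 9 consecutive days (fractioned schedule). Outcomes were median survival time in days, %T/C, and % body weight change.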
# Mus musculus [3] = assay: Median survival time in days for antitumor activity against P388 Leukemia in CD2 mice at single dose treatment of 8 mg/Kg
# Mus musculus [4] = assay: Median survival time in days for antitumor activity against P388 Leukemia in CD2 mice at single dose treatment of 12 mg/Kg
# Mus musculus [5] = assay: Relative tumor size on day 28 was reported when compound (3 mg/kg/day) administered to inhibit growth of human tumor xenograft GXF 97 in nude mice; assay type: functional
# Procedure, shortened: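 GXF 97 human gastric xenograft grown subcutaneously in nude mice for 24 days, then mice randomized; treatment began 1 day later. Fractioned ip injections on days 1-4, or single iv injection on day 1; 4-5 mice per group. Tumor size from length and width; relative tumor size (% of controls) read at day 28.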
# Mus musculus [6] = assay: Median survival time in days for antitumor activity against P388 Leukemia in CD2 mice at fractioned dose treatment of 2 mg/kg; assay type: functional
# Procedure, shortened: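 P388 leukemia-bearing mice were dosed intraperitoneally once daily for 9 consecutive days (fractioned schedule). The read-out was median survival time in days, reported alongside %T/C and % body weight change.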
# Mus musculus [7] = assay: Mean relative body weight change of treated / mean relative body weight change of control when compound (3 mg/kg/day) administered to inhibit growth of human tumor xenograft GXF 97 was reported at day 21 in nude mice; assay type: functional; procedure, shortened: as §1
# Mus musculus [8] = assay: Mean relative body weight change of treated / mean relative body weight change of control when compound (3 mg/kg/day) administered to inhibit growth of human tumor xenograft GXF 97 was reported at day 14 in nude mice; assay type: functional; procedure, shortened: as §1
# Mus musculus [9] = assay: Body wieght treated/body weight untreated controls of compound (10 mg/Kg) was evaluated in vivo for antitumor activity against MAC 16 in female NMRI mice on day 12; assay type: functional
# WiDr = assay: In vitro antitumor activity against WiDr colon carcinoma tumor cell line was determined; assay type: functional; conditions: Homo sapiens, read-out: ID50 (the source's name)
# Procedure, shortened: (§3)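 Cell growth inhibition in vitro measured by the PIT method, with mitomycin C as positive reference.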
# L1210 = assay: In vitro antitumor activity against L1210 lymphocytic leukemia tumor cell line was determined; assay type: functional; conditions: Mus musculus, read-out: ID50 (the source's name)
# Procedure, shortened: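 Inhibition of L1210 leukemia colony formation in vitro, with mitomycin C as positive reference.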
# Mus musculus [10] = assay: Compound (10 mg/Kg) was evaluated in vivo for antitumor activity against MAC 16 in female NMRI mice on day 4 and ratio of tumor weight of treated to that of control was determined; assay type: functional
# Mus musculus [11] = assay: Percent T/C ([…]) for antitumor activity against P388 Leukemia in CD2 mice at fractioned dose treatment of 2 mg/kg; assay type: functional; procedure, shortened: as §2
# Mus musculus [12] = assay: Ability of intraperitoneally administered compound (3 mg/kg/day) to inhibit growth of human tumor xenograft GXF 97 was assessed on day 21 in nude mice; assay type: functional
# Procedure, shortened: (§4)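 GXF 97 human gastric xenograft grown subcutaneously in nude mice for 24 days, then randomized; dosing began 1 day later as ip injections on days 1-4. Groups had 4-5 mice. Tumor length and width were measured. %T/C = median relative tumor size of treated / median relative tumor size of controls.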
# Mus musculus [13] = assay: Ability of intraperitoneally administered compound (3 mg/kg/day) to inhibit growth of human tumor xenograft GXF 97 was assessed on day 28 in nude mice; assay type: functional; procedure, shortened: as §4
# Mus musculus [14] = assay: Body wieght treated/body weight untreated controls of compound (10 mg/Kg) was evaluated in vivo for antitumor activity against MAC 16 in female NMRI mice on day 4; assay type: functional
# A204 = assay: In vitro antitumor activity against A204 rhabdomyosarcoma tumor cell line was determined; assay type: functional; conditions: Homo sapiens, read-out: ID50 (the source's name); procedure, shortened: as §3
# Mus musculus [15] = assay: Compound (10 mg/Kg) was evaluated in vivo for antitumor activity against MAC 13 in female NMRI mice on day 2 and ratio of tumor weight of treated to that of control was determined
# Mus musculus [16] = assay: Percent T/C ([…]) for antitumor activity against P388 Leukemia in CD2 mice at fractioned dose treatment of 12 mg/kg; assay type: functional; conditions: in the assay text read “single dose” for “fractioned dose”; procedure, shortened: as §2
# Mus musculus [17] = assay: Compound (10 mg/Kg) was evaluated in vivo for antitumor activity against MAC 16 in female NMRI mice on day 12 and ratio of tumor weight of treated to that of control was determined; assay type: functional
# Mus musculus [18] = assay: Percent inhibition of compound (10 mg/Kg) was evaluated in vivo for antitumor activity against MAC 13 in female NMRI mice on day 2; assay type: functional
# Procedure, shortened: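 MAC 13 in female NMRI mice. Drugs were given in arachis oil BP by ip route on day 2 or day 29. % inhibition was derived from treated/untreated control tumor weight (volume); a negative value indicates stimulation.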
# Mus musculus [19] = assay: Percent T/C ([…]) for antitumor activity against P388 Leukemia in CD2 mice at fractioned dose treatment of 8 mg/Kg; assay type: functional; conditions: in the assay text read “single dose” for “fractioned dose”; procedure, shortened: as §2
# Mus musculus [20] = assay: Ability of intraperitoneally administered compound (3 mg/kg/day) to inhibit growth of human tumor xenograft GXF 97 was assessed on day 14 in nude mice; assay type: functional; procedure, shortened: as §4
# Mus musculus [21] = assay: Percentage change in body weight [(day 6 - day 1)/ day 1] for antitumor activity against P388 Leukemia in CD2 mice at fractioned dose treatment of 8 mg/Kg; assay type: functional; conditions: in the assay text read “single dose treatment” for “fractioned dose treatment”; procedure, shortened: as §2
# Mus musculus [22] = assay: Percentage change in body weight [(day 6 - day 1)/ day 1] for antitumor activity against P388 Leukemia in CD2 mice at fractioned dose treatment of 2 mg/Kg; assay type: functional; procedure, shortened: as §2
smiles,measurement,setting,value
COC1=CC(=O)c2c(c(COC(C)=O)c3n2CCC3OC(C)=O)C1=O (stereo not given),BWC,Mus musculus [1],87.1%
same,BWC,Mus musculus [2],-1.8%
same,MST,Mus musculus [3],11 days
same,MST,Mus musculus [4],10 days
same,Relative TS,Mus musculus [5],210.1%
same,MST,Mus musculus [6],12 days
same,BWC,Mus musculus [7],86.5%
same,BWC,Mus musculus [8],89.6%
same,BW,Mus musculus [9],81%
same,IC50,WiDr,0.037 µg/mL
same,IC50,L1210,0.495 µg/mL
same,T/C,Mus musculus [10],99%
same,T/C,Mus musculus [11],109%
same,T/C,Mus musculus [12],31.7%
same,T/C,Mus musculus [13],31.7%
same,BW,Mus musculus [14],105%
same,IC50,A204,0.008 µg/mL
same,T/C,Mus musculus [15],152%
same,T/C,Mus musculus [16],91%
same,T/C,Mus musculus [17],104%
same,I,Mus musculus [18],-52%
same,T/C,Mus musculus [19],100%
same,T/C,Mus musculus [20],39.3%
same,BWC,Mus musculus [21],-2%
same,BWC,Mus musculus [22],-20.9%
